Measured values as given in PubChem BioAssay AID624467 (The Scripps Research Institute Molecular Screening Center, 2012).
Screen size: about 360,000 compounds; about 3,600 (1%) were called active. What follows is part of a selection rich in actives, with near analogues and random picks from the rest. Unmarked numbers belong to inactive results.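 How the source made its calls: active means activation above the mean activation of all test compounds in the run plus 3 SD (cut at about 38% in these data); inactive means the rest.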

Each compound was assayed against Trace amine-associated receptor 1 (Homo sapiens) (UniProt Q96RJ0) (assay: human TAAR1 agonists, primary screen, Fluo-8 calcium fluorescence, CHO RD-HGA16 cells (AID 624467)). Settings: CHO RD-HGA16 TAAR1, Fluo-8 calcium fluorescence; at 3 µM; stronger effect = higher value; vehicle wells 0%, saturating PEA agonist 100%.
Procedure, shortened: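 System: CHO RD-HGA16 cells carrying human TAAR1 plus Gα16; Incubation: 17-24 h seeding, 75 min 37 °C dye, 30 min RT; Measured by: Fluo-8 fluorescence, 5 s baseline then 140 s kinetic read; Control set: DMSO and PEA EC100; Replication: single well for each compound.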

Chain of Trace amine-associated receptor 1 (Homo sapiens) (Q96RJ0 whole entry, looked up): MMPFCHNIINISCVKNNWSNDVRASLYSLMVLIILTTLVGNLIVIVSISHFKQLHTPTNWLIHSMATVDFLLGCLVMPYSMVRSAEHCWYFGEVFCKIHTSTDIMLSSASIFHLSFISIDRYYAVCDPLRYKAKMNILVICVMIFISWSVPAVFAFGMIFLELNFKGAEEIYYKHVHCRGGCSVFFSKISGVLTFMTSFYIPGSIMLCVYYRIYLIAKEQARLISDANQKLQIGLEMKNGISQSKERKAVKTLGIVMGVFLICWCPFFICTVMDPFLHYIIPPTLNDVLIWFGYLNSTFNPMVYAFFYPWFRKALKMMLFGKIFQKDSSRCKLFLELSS

| Structure (SMILES) | activation |
| --- | --- |
| CCOC(CNC(=O)C(=O)NCC(c1ccco1)N1CCN(c2ccc(OC)cc2)CC1)OCC (configuration not stated) | 3.05% |
| CN(C(=O)COC(=O)c1ccc(Br)o1)c1c(N)n(Cc2ccccc2)c(=O)[nH]c1=O | 0.16% |
| O=C(NCCc1ccc(Cl)cc1)C1CCCN1C(=O)NCc1ccccc1 (configuration not stated) | -0.77% |
| CCCCCCCCN1C(=O)[C@@H](CC(=O)NCc2ccccc2)C[C@@]2(C(=O)OC)C1=C[C@H](C(C)(C)C)O[C@@H]2C | -0.96% |
| Cc1ccn2c(=O)c(C(=O)NCCC3=CCCCC3)c(O)nc2c1 | 75.2% (active) |
| CCCc1c(-c2ccccc2F)ncn1Cc1ccccc1OC | 5.04% |
| COc1ccc2c(c1)CCc1c(C(=O)N3CCc4ccccc4C3)noc1-2 | 13.8% |
| Cn1nc(C(F)(F)F)c(C(=O)Nc2cccc(C(F)(F)F)c2)c1SCc1ccc(Cl)cc1 | 11% |
| COc1cc(S(=O)(=O)N2CCN=C2c2ccccc2)ccc1Cl | -0.47% |
| CC(C)(C)n1ncc2c(=O)n(Cc3ccc(Cl)cc3)cnc21 | 11.1% |
| CCOc1ccccc1NC(=S)NC(=O)CCc1ccccc1 | -1.05% |
| Cc1ccc(N2C(=O)C(NC(=O)c3c(F)cccc3F)(C(F)(F)F)C3=C2CC(C)(C)CC3=O)cc1 (configuration not stated) | 0.87% |
| Cc1cccc(OCCNC(=S)NC(=O)c2cccnc2)c1 | -0.63% |
| NC(c1csc(NC(=O)Nc2ccccc2Oc2ccccc2)n1)c1ccccc1Cl (configuration not stated) | 13.7% |
| CCOc1ccc(Br)cc1CSC(=N)N | 70.5% (active) |
| COc1ccc(N2C(=O)CC(Nc3ccc(F)cc3)C2=O)c([N+](=O)[O-])c1 (configuration not stated) | 2.14% |
| COc1ccc(CC(N)c2csc(NC(=O)Cc3ccccc3)n2)cc1 (configuration not stated) | 56.1% (active) |
| O=C(Cn1c(N2CCN(C/C=C/c3ccccc3)CC2)nc2ccccc21)c1ccccc1 | 7.57% |
| C[C@H]1CN([C@@H](C)CO)C(=O)CCCn2nncc2CO[C@@H]1CN(C)C(=O)Nc1ccc(N2CCN(C)CC2)cc1 | 0.67% |

| Structure (SMILES) | activation |
| --- | --- |
| O=C1NC[C@H](CCCCN2C[C@H](Cc3ccc(O)cc3)N(CC3CCCCC3)C(=O)C2=O)N(CCc2ccccc2)C1=O | -0.06% |
| CCOC(=O)C1CCN(S(=O)(=O)c2ccc3c(c2)N(C(C)=O)CCO3)CC1 | -0.05% |
| COc1ccc(Cn2c(-c3ccc(Cl)cc3)c[n+]3ccccc23)cc1 | 12.9% |
| Cc1cccc(CN2CCC(CNC(=O)Nc3ccc(F)c(Cl)c3)CC2)c1 | 39.9% (active) |
| COc1ccccc1OC(C)C(=O)Nc1ccc(S(=O)(=O)Nc2nccs2)cc1 (configuration not stated) | 3.3% |
| O=C(COC(=O)Cc1ccccc1F)NCCc1ccccc1 | 47.4% (active) |
| Cc1ccc(C(=O)NC(C)c2ccccc2)cc1Br (configuration not stated) | -1.3% |
| CSc1ccc(CCNC(=O)CS(=O)(=O)Cc2nc(-c3ccccc3F)oc2C)cc1 | 2.41% |
| O=C(CCC(=O)n1ncc2ccccc21)NCc1ccccc1Cl | 0.3% |
| COC(=O)[C@]12C[C@H](CC(=O)NCCC(C)C)C(=O)N(CCc3ccc(OC)c(OC)c3)C1=C[C@H](C(C)(C)C)O[C@@H]2C | -1.91% |
| CCCCCc1c(-c2cccc(Br)c2)ncn1CCc1ccccc1OC | 50.1% (active) |
| O=C(NCc1ccc(F)cc1)C1CCC(CNc2c(N3CCOCC3)c(=O)c2=O)CC1 (configuration not stated) | 0.31% |
| C=CCNC(=O)c1sc(SC)cc1-c1ccc(Cl)cc1 | 4.3% |
| C[C@@H](CN1C2=NC[C@@H](Cc3ccccc3)N2C[C@H]1Cc1ccc(O)cc1)NC(=O)CCC1CCCCC1 | -0.01% |
| CCOC(=O)C1CSCCS(=O)(=O)N1Cc1ccc(Cl)cc1 (configuration not stated) | 1.13% |
| COc1ccc(NC(=S)Nc2ccc(S(N)(=O)=O)cc2)c(C)c1 | 5.94% |
| COc1ccc(C(N)c2csc(NC(=O)Nc3cccc(C(F)(F)F)c3)n2)cc1 (configuration not stated) | 50.9% (active) |
| O=C(OCCN=C1NS(=O)(=O)c2ccccc21)c1cccc([N+](=O)[O-])c1 | 0.99% |
| CSc1nc(N)c(C#N)c(-c2ccccc2Cl)c1C#N | 56.9% (active) |

| Structure (SMILES) | activation |
| --- | --- |
| C=CCOc1ccccc1/C=N/NC(=O)Cc1ccccc1 | 3.06% |
| Cc1ccccc1-c1nc(CS(=O)(=O)CC(=O)N2CCc3ccccc3C2)c(C)o1 | 45.5% (active) |
| CC(C)[C@H]1COCCS(=O)(=O)N1Cc1ccccc1-c1cccc2c1sc1ccccc12 | 1.46% |
| Cc1cc(C)c(S(=O)(=O)N2CCC(C(=O)OCc3c(C)noc3C)CC2)c(C)c1 | 5.51% |
| COc1cc(NC(=O)c2ccc(-c3csc(C)n3)cc2)c(OC)cc1Cl | 3.15% |
| CCC(c1nnnn1Cc1ccco1)N(Cc1cc2cc(OC)ccc2[nH]c1=O)C1CCCCC1 (configuration not stated) | 1.97% |
| CCOc1ccc(OCCSc2nc3ccccc3n2CC(=O)O)cc1 | 3.64% |
| O=C(Nc1ccccc1)Nc1nnc(COc2ccccc2F)s1 | 49.8% (active) |
| COc1ccccc1N1CCN(C(=O)c2cn(-c3ccccc3)nc2-c2cccnc2)CC1 | 19.1% |
| C=C1CCC(N(O)c2cc(C)on2)C(=C)CCC2C1CC2(C)C (configuration not stated) | 2.74% |
| O=C(N/N=C/c1cc(Cl)cc([N+](=O)[O-])c1O)C(O)(c1ccccc1)c1ccccc1 | 42.4% (active) |
| COc1cccc(CN(C)C(=O)CC[C@H]2O[C@@H](n3cnc4c(NC(=O)c5ccccc5)ncnc43)[C@H](O)[C@@H]2O)c1 | 0.18% |
| COc1cccc(CNC(=O)c2nnn(CC(=O)Nc3cc(C)ccc3C)c2N)c1 | 2.69% |
| COc1ccc(C(CNC(=O)c2ccc(NS(=O)(=O)c3ccc(F)c(C)c3)cc2)N(C)C)cc1 (configuration not stated) | 3.7% |
| CCCCCCCCN1C(=O)[C@@H](CC(=O)N2CCN(C(=O)OCC)CC2)C[C@@]2(C(=O)OC)C1=C[C@H](C1CCCC1)O[C@@H]2C | -2.04% |
| O=S1(=O)c2ccc(Br)cc2-n2nncc2CN1Cc1cccc(Cl)c1 | 1.66% |
| CSc1ccc(Oc2cccc3c2S(=O)(=O)N([C@H](C)c2ccccc2)C[C@@H](COCc2ccccc2)O3)cc1C | -0.58% |
| O=C(/C=C/c1ccc(F)cc1)NC(=S)NNC(=O)c1cccnc1 | 39.6% (active) |
| COc1ccc(S(=O)(=O)N2CCN(C(C)C(=O)Nc3ccc(C(C)C)cc3)CC2)cc1 (configuration not stated) | 0.11% |
